Bioassay records deposited in PubChem BioAssay by Sanford-Burnham Center for Chemical Genomics.
SENP1 inh – blocks the human SENP1 SUMO protease catalytic domain; Q9P0U3; recombinant SENP1 catalytic domain, CyPet-SUMO1-YPet FRET cleavage; inhibition, % at 10 µM; 360,000 tested, 0.21% active; AID 624204;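 active = inhibition at least 30% at 10 µM, raw YFP signal under a set limit, fluorescence ratio 0.5 to 1.5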;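 note: 0% = enzyme with DMSO and 100% = no enzyme wells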
Target sequence (Q9P0U3 419-644 limits assumed): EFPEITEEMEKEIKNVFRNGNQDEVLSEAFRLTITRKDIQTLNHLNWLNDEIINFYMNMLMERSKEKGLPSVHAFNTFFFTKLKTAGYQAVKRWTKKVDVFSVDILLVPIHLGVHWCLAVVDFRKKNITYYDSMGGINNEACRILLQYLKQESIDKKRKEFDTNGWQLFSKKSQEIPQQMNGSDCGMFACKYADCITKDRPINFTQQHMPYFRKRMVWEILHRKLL
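system = hSENP1 catalytic domain, recombinant | reagent = SFCypet-SUMO1-SFYpet substrate at 25 nM | doses = one dose per compound, 10 µM, 0.5% DMSO | incubation = enzyme reaction for 50 min at room temperature, dark | measured by = FRET, CFP and YFP emission | controls = no-enzyme low, enzyme-DMSO high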
NR3A LBD binder – modulators (binders) of human NR3A ligand-binding domain | AID 1259313 | NR3A LBD differential scanning fluorimetry, Tm shift; 0% = protein alone, 100% = glycine-bound protein | Tm shift relative to glycine control, % at 25 µM | 340,000 tested, 2.5% active;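 active = melting temperature shift of at least 10% of the positive control shift, at one fixed dose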
MPTP inh – permeability transition pore inhibition; isolated mouse mitochondria, Ca2+ swelling absorbance, 30 min; inhibition, % at 10 µM; 360,000 tested, 1.4% active; AID 602449;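 active = inhibition of 50% or more, scaled per plate between neutral and stimulator controls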;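 note: 0% = DMSO wells given calcium and 100% = 1 mM EGTA wells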
EBI2 block – antagonists of human EBI2 receptor; P32249; EBI2 beta-arrestin recruitment, luminescence, 7a,25-OHC stimulated; inhibition, % at 5 µM; 360,000 tested, 0.81% active; AID 651636; in the data active = inhibition above about 38%;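 note: enzyme fragment complementation signal reports receptor beta-arrestin coupling in cells; 0% = agonist plus DMSO wells and 100% = wells without agonist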
Rh123 counter – membrane potential counter-screen of mitochondrial pore inhibitors. shares compounds with MPTP inh. isolated mitochondria, Rhodamine 123 fluorescence. inhibition, % at 10 µM. 5,000 tested, 78% active; in the data active = inhibition above about 22%;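 note: 0% = DMSO vehicle and 100% = positive control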
MPTP swell DR – MPTP inhibition, dose response swelling confirmation; AID 651561; isolated mitochondria swelling, absorbance; shares compounds with MPTP inh; IC50, µM; 780 tested, 58% active; in the data active = IC50 below about 20 µM
MPTP cs DR – active in counter-screen for permeability transition pore inhibitors; IC50, µM; AID 651564; shares compounds with MPTP inh; 780 tested, 49% active; isolated mitochondria counterscreen, fluorescence read-out; in the data active = IC50 below about 80 µM
EBI2 conf – EBI2 (human) antagonism, single concentration confirmation. shares compounds with EBI2 block. EBI2 beta-arrestin luminescence, 7a,25-OHC antagonism. inhibition, % at 5 µM. 2,400 tested, 29% active. AID 651997;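 active = inhibition of at least 50%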
EBI2 ag – counter-screen for EBI2 antagonists: EBI2 agonist activity; activation, % at 5 µM; AID 652000; EBI2-expressing cells, agonist mode, luminescence, 60 min; 0% vehicle, 100% 7α,25-dihydroxycholesterol control; shares compounds with EBI2 block; 2,400 tested, under 10 active;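 active = activation of at least 50%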
bGal counter – inhibits E. coli beta-galactosidase, counter-screen for EBI2 antagonists; shares compounds with EBI2 block; purified beta-galactosidase, luminescent Galacton Star, 15 min; inhibition, % at 5 µM; 2,400 tested, 1% active;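 active = replicate-average signal at least 3 plate SD below neutral wells, shown as high inhibition, flagging enzyme-inhibiting false positives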;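 note: 0% = DMSO wells with enzyme and 100% = wells lacking enzyme; higher means stronger loss of beta-gal luminescence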
* marks the source's active call; other numbers are inactive results; x = no result given. Sampled rows, rich in hits. Any-hit rate of the full collection: about 4.4%.

SMILES	SENP1 inh	NR3A LBD binder	MPTP inh	EBI2 block	Rh123 counter	EBI2 conf	EBI2 ag	bGal counter	others
CN1CCN(c2ncnc3c2ncn3[C@H]2CN(Cc3cccs3)C[C@@H](CO)O2)CC1	-5	x	1	6	x	x	x	x
COc1ccc(/C(C)=N/NC(=O)c2nnn(-c3nonc3N)c2CN(C)c2ccccc2)cc1	0	-14	0	-7	x	x	x	x
CCc1ccc(NC(=O)c2ccc(F)c(S(=O)(=O)N(CC)c3ccccc3)c2)cc1	2	2	62*	45*	76*	38	-1	-22
CCn1c(O)c(/C=C2\C=Nc3ccccc32)sc1=Nc1ccccc1	-21	12*	53*	53*	59*	38	0	2
O=C1C=C(c2cc3ccccc3s2)C[C@@H](c2ccc3c(c2)OCO3)C1	0	0	2	17	x	x	x	x
O=C(O)CS(=O)CC(=O)Nc1cccc(C(F)(F)F)c1 (centres undefined)	1	0	2	-9	x	x	x	x
COC(=O)N1CCCCC1c1cc(C(=O)Nc2ccccc2Cl)no1 (centres undefined)	2	x	2	-3	x	x	x	x
C[n+]1ccccc1/C=C1\Sc2ccccc2N1CCO	-4	-2	-2	1	x	x	x	x
Cc1ccc(C)c(Oc2cc(NC(=O)CCCn3nc(C)c([N+](=O)[O-])c3C)cc([N+](=O)[O-])c2)c1	1	16*	94*	44*	75*	24	0	7
COc1ccccc1C(=O)Nc1nnc(S(=O)(=O)N2CCC(C)CC2)s1	1	-6	14	-6	x	x	x	x
O=S(=O)(c1ccc(NC(=S)Nc2ccc(OC(F)F)cc2)cc1)N1CCOCC1	0	26*	98*	49*	90*	45	0	-3
Cc1ccc(Sc2cc(NCCCO)c([N+](=O)[O-])c3nonc23)cc1	-16	-1	72*	53*	34*	8	-1	-14
COc1ccccc1CNc1nc(NC(C)C)nc2cc(-c3ccccc3)sc12	-1	x	75*	50*	101*	50*	-2	-8
Clc1ccc(/C=C\c2nccc3c2[nH]c2ccccc23)cc1	-26	20*	70*	65*	83*	45	1	0
C(=C\c1nc(N2CCCC2)c2ccccc2n1)/c1ccccc1	-1	-4	90*	41*	95*	59*	-1	-7
OC(COc1ccc(Br)cc1)CN1CCC(Cc2ccccc2)CC1 (centres undefined)	0	1	64*	61*	-3	46	2	-1	MPTP swell DR=6.3*;MPTP cs DR=34*
CN(C[C@H](Cc1ccccc1)N(C[C@H](c1ccccc1)N(CCc1ccccc1)N=O)N=O)N=O	1	-4	-1	27	x	x	x	x
CCOC(=O)c1csc(Nc2nc3ccc(F)cc3s2)n1	-11	0	2	41	x	x	x	x
O=C1c2cccc3cc([N+](=O)[O-])cc(c23)C(=O)N1c1nncs1	6	2	1	-20	x	x	x	x
COc1ccc([C@H]2CC(=O)C=C(c3ccc(F)cc3OCc3ccccc3)C2)cc1	1	0	2	16	x	x	x	x
Cc1ccc2c(c1)C1CN(C)CCC1N2C(=O)c1cccc(S(=O)(=O)N(C)C)c1 (centres undefined)	3	-3	0	4	x	x	x	x
Cc1ccc(NC(=S)Nc2ccc(C(C)C)cc2)cc1S(=O)(=O)N1CCCCCC1	-4	28*	103*	50*	78*	51*	1	5
CC(NC(=O)/C=C/c1ccc(Br)cc1)c1ccc(Cl)cc1 (centres undefined)	1	-6	78*	54*	84*	31	0	-8
